What was measured:
[1] = molecular target: Histamine H3 receptor (Cavia porcellus) (UniProt Q9JI35); assay: Antagonist activity against histamine H3 receptor in guinea pig ileum; type: functional, tissue-based
In short: (§1)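 Isolated guinea pig ileum segments, electrically evoked twitches; H3 antagonism from concentration-dependent inhibition of twitches by (R)-α-methylhistamine in presence of antagonist; agonist activity from concentration–response curves of the test compound in place of (R)-α-methylhistamine; each experiment at least in triplicate.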

[2] = molecular target: Histamine H2 receptor (Cavia porcellus) (UniProt P47747); assay: Antagonist activity against histamine H2 receptor in guinea pig atrium; type: functional, tissue-based; conditions: Cardiac atrium
In short: (§2)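 Isolated guinea pig tissues: H1 activity on ileum, H2 activity on spontaneously beating right atrium, by standard functional methods; each test at least in triplicate; exact type of interaction not determined in every case.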

[3] = molecular target: T1, Histamine H3 receptor (Rattus norvegicus, UniProt Q9QYN8); assay: In vitro intrinsic activity against histamine H3 receptor from synaptosomes of rat cerebral cortex; type: subcellular, Brain
In short: (§3)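 Rat cerebral cortex synaptosomes; K+-evoked depolarization-induced [3H]histamine release measured for H3 agonist and antagonist activity; intrinsic activity derived from this preparation; at least triplicate.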

[4] = molecular target: Histamine H3 receptor (Mus musculus) (UniProt P58406); assay: In vivo intrinsic activity against histamine H3 receptor in mice after peroral administration; type: organism-based
In short: (§4)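 Swiss mice dosed orally with compounds as a methylcellulose suspension; brain histamine turnover assessed from increased (antagonist) or decreased (agonist) cerebral cortex N-methylhistamine level; intrinsic activity from modulation of this metabolite level; at least in triplicate.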

[5] = molecular target: T1, Histamine H3 receptor; assay: (§5) In vitro binding affinity against histamine H3 receptor from synaptosomes of rat cerebral cortex; type: subcellular, Brain
[6] = molecular target: Histamine H1 receptor (Cavia porcellus) (UniProt P31389); assay: Antagonist activity against histamine H1 receptor in guinea pig ileum; type: functional, tissue-based; in short: as §2
[7] = molecular target: T1, Histamine H3 receptor; assay: Antagonist activity against histamine H3 receptor on synaptosomes of rat cerebral cortex; type: functional, subcellular, Brain; in short: as §3
[8] = molecular target: Histamine H3 receptor (Mus musculus) (UniProt P58406); assay: In vivo agonistic activity against histamine H3 receptor in mice after peroral administration; type: functional, organism-based; in short: as §4
[9] = molecular target: Histamine H3 receptor (Cavia porcellus) (UniProt Q9JI35); assay: Binding affinity for guinea pig ileum histamine H3 receptor; type: tissue-based; in short: as §1
[10] = molecular target: T1, Histamine H3 receptor; assay: as §5; type: subcellular, Brain; in short: as §3; remark: listed apart in the source

Chain of Histamine H1 receptor (Cavia porcellus) (P31389 whole entry): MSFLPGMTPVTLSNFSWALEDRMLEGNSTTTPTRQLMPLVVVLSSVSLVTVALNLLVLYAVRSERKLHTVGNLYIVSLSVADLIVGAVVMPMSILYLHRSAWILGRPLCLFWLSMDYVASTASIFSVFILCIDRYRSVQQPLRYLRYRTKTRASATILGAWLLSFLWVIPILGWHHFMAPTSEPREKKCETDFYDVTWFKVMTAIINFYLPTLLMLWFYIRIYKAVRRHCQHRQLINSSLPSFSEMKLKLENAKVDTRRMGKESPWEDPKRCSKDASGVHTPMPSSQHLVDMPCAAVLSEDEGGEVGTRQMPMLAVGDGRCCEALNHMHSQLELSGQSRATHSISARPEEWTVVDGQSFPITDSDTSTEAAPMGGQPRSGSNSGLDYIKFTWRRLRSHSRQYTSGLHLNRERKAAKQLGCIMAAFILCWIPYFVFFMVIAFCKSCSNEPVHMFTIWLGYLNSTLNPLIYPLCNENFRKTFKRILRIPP
Chain of Histamine H3 receptor (Cavia porcellus) (Q9JI35 whole entry): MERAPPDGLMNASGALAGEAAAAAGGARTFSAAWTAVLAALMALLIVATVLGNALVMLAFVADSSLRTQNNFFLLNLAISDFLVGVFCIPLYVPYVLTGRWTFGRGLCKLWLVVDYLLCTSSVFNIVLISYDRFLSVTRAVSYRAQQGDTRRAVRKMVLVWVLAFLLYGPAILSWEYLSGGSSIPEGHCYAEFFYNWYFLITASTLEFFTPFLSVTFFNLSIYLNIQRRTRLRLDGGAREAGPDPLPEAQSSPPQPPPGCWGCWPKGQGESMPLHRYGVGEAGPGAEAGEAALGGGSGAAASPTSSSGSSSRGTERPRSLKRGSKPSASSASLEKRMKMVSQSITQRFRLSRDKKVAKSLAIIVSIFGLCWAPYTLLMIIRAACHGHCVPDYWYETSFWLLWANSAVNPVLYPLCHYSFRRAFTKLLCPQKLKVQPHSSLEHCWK
Chain of Histamine H2 receptor (Cavia porcellus) (P47747 whole entry): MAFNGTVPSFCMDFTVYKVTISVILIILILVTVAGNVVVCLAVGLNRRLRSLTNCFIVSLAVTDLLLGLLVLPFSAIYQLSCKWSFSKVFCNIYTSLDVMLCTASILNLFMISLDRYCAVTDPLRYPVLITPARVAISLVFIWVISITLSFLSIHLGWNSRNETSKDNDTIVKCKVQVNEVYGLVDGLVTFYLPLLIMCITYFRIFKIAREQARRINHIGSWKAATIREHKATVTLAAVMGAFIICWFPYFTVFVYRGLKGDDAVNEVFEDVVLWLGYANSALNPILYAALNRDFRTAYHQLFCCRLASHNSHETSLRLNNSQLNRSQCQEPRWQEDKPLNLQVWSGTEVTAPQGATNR
T1 sequence (Q9QYN8 whole entry): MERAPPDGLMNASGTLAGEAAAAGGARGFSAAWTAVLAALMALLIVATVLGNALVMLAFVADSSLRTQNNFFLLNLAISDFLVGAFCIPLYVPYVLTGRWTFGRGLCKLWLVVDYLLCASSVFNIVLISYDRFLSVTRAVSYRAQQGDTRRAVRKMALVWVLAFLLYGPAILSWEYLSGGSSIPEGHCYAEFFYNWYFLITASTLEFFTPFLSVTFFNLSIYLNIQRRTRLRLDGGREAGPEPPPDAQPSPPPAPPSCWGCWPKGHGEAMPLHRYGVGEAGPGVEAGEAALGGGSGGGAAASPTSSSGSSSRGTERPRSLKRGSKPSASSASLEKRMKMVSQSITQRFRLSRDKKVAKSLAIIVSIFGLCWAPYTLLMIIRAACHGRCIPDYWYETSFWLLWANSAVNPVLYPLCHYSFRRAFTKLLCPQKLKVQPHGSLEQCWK
Chain of Histamine H3 receptor (Mus musculus) (P58406 whole entry): as the sequence (Q9QYN8 whole entry) above, with T15A, A286T, A290G, R387H, I389V counted along it

Structure (SMILES) | pkB [1] | pkB [2] | Intrinsic activity [3] | Intrinsic activity [4] | Ki [5] [µM] | pkB [6] | Ki [7] [µM] | ED50 [8] [mg/kg] | Kb [9] [µM] | EC50 [10] [µM]
CC(C)(C)CC(C)(C)NC(=O)OCCCc1c[nH]cn1 | 7.58 | 4.3 | – | – | 0.042 | 6 | 0.0417 | – | 0.028 | –
CC(C)COCCCc1c[nH]cn1 | 6.64 | – | – | – | 0.139 | – | 0.138 | – | 0.228 | –
CC(C)CCOCCCc1c[nH]cn1 | 7.03 | 3.5 | 0.22 | 1 | 0.014 | 4.5 | 0.0141 | 0.51 | 0.093 | 0.128
N=C(N)SCCc1c[nH]cn1 | – | – | – | 1 | – | – | – | 1 | 0.0066 | –
CC(C)(C)CCOCCCc1c[nH]cn1 | 7.38 | < 4 | 0.55 | 1 | 0.01 | 4.5 | 0.01 | 0.29 | 0.042 | 0.045
CCC(C)(C)NC(=O)OCCCc1c[nH]cn1 | 7.34 | 3.5 | – | 0.4 | – | 4.8 | – | 0.2 | 0.046 | –
CC(C)CNC(=O)OCCCc1c[nH]cn1 | 7.39 | < 4 | – | – | – | < 4.5 | – | > 10 | 0.041 | –
CC(C)CCCOCCCc1c[nH]cn1 | 7.89 | 4.6 | 0.25 | 0.6 | 0.0094 | 5 | 0.00933 | 0.15 | 0.013 | –

Other lines, results leading:

pkB [1] | pkB [2] | Intrinsic activity [3] | Intrinsic activity [4] | Ki [5] [µM] | pkB [6] | Ki [7] [µM] | ED50 [8] [mg/kg] | Kb [9] [µM] | EC50 [10] [µM] | Structure (SMILES)
7.4 | 3.2 | 0.15 | 0.7 | 0.023 | 3.5 | 0.0229 | 0.48 | 0.04 | – | CC(C)(C)CNC(=O)OCCCc1c[nH]cn1.O.O=C(O)C(=O)O
7.04 | < 4.3 | – | – | 0.082 | < 4 | 0.0813 | 15 | 0.091 | – | CC(C)NC(=O)OCCCc1c[nH]cn1.O=CC(=O)/C(O)=C/O
7.22 | < 4 | – | 0.7 | – | < 4 | – | 0.9 | 0.06 | – | CC(C)(C)NC(=O)OCCCc1c[nH]cn1.O=CC(=O)/C(O)=C/O
7.53 | 4.3 | – | – | – | 4.2 | – | – | 0.03 | – | CC(C)(C)CCNC(=O)OCCCc1c[nH]cn1.O=CC(=O)/C(O)=C/O
